# Assay results taken from the M2OR odorant receptor database.
# Molecular target: T1, Or1m1 (Mus musculus) (UniProt Q8VFM9)
# T1 sequence (whole entry): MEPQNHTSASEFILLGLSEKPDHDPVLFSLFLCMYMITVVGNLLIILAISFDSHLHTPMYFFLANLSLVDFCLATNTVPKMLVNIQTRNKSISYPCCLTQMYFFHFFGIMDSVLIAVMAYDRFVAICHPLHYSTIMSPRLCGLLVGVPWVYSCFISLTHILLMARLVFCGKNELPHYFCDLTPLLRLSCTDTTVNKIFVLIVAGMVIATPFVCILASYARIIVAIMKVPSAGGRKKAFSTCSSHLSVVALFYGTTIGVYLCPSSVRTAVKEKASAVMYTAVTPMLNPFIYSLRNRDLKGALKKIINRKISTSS
# Details: stereoisomer not certain
# How it was run: (§1)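 Assay methods differ from source to source, frequently being transient luciferase assays in mammalian cell lines. For each receptor–molecule pair, the label responsive (active) applies when the original authors judged the measured signal statistically different from baseline, and non-responsive (inactive) applies otherwise.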
row,SMILES,odorant receptor agonist call
1,COc1nccnc1C(C)C,inactive
2,CCC(C)c1nccnc1OC (stereo not drawn),inactive
3,CCc1ncc(C)nc1CC,inactive
4,CCc1nccnc1CC,inactive
5,COc1cnccn1,inactive

# Molecular target: T2, Or2c1 (Mus musculus) (UniProt P23275)
# T2 sequence (whole entry): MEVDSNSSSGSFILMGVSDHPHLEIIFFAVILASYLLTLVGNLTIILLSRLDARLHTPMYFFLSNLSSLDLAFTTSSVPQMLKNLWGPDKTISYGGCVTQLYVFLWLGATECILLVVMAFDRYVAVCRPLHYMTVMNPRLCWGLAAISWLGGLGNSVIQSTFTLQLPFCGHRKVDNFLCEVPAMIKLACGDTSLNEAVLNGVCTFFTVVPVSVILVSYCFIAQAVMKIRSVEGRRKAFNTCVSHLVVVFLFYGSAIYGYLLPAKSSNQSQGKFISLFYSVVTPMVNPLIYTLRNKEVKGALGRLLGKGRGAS
# Details: stereoisomer not certain
# How it was run: as §1
row,SMILES,odorant receptor agonist call
1,CCCCCO,inactive
2,CCCCOC(=O)C(C)OC(=O)CCC (stereo not drawn),inactive
3,CCCCCCC(=O)[O-].[H+],inactive
4,O=c1ccc2ccccc2o1,inactive
5,CCC(C(=O)O)c1ccccc1 (stereo not drawn),inactive

# Molecular target: T3, Or5an6 (Mus musculus) (UniProt Q8VFV4)
# T3 sequence (whole entry): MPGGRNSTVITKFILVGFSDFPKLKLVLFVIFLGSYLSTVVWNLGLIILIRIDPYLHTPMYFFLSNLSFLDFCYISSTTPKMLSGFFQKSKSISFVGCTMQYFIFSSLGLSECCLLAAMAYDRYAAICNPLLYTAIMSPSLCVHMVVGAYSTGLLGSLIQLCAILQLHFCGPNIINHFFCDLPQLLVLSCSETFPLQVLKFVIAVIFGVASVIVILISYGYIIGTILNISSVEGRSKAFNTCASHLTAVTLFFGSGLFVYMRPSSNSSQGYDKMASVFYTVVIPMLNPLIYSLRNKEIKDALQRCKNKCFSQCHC
# Details: stereoisomer not certain
# How it was run: as §1
row,SMILES,odorant receptor agonist call
1,O=C1CCCCCCCCC1,active
2,CCC(=O)OCC(C)(C)OC(C)C1CCCC(C)(C)C1 (stereo not drawn),active
3,O=C1CCCC=CCCCCCCCCCC1,active
4,CC1CCCCCCCCCCCC(=O)C1 (stereo not drawn),active
5,O=C1CCCCCCCCCC1,inactive
6,O=C1C=CCCCCCCCCCCCCO1,active
7,CCCCCCCCCCCCCC(C)=O,active
8,O=C1CCCCCC=CCCCCCCCCO1,active
9,O=C1CCCCCCC=CCCCCCCC1,active
10,O=C1CCCCCCCCCCCCCC1,active
11,CC1C(C)(C)C2=C(C(=O)CCC2)C1(C)C (stereo not drawn),inactive
12,CCCCCCCC(=O)CCCCCCC,active
13,CC1CC=CCCCCCCCCC(=O)C1 (stereo not drawn),active
